Source: PubChem BioAssay (several laboratories)
An excerpt weighted towards active compounds, which were near 4.9% of everything screened.
NPY1 pot ag: potentiates or activates human NPY-Y1 receptor. AID 1304. hit rate 0.37% among 220,000. activation, % at 3.6 µM. NPY-Y1 expressing cells, potentiator/agonist activation; in the data active = activation above about 33%, passing the limit was not always enough;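 note: cells stimulated with NPY at EC10 then isoproterenol at EC100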
NPY-Y2 antag: antagonists of human neuropeptide Y receptor Y2; P49146; NPY-Y2 expressing cells, antagonist mode; inhibition, % at 2.7 µM; hit rate 0.99% among 140,000; AID 793
Target sequence (P49146 whole entry, looked up): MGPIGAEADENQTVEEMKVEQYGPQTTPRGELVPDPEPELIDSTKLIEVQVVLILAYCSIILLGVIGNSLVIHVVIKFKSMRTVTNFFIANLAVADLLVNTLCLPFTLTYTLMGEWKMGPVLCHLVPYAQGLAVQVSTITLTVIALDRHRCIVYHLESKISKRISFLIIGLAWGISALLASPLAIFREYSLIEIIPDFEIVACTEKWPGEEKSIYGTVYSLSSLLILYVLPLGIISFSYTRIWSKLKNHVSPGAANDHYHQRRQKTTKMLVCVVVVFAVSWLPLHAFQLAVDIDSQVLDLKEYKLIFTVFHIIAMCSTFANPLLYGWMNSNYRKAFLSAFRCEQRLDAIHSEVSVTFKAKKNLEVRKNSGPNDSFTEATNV
NPY Y1 blocker: blocks the human neuropeptide Y Y1 receptor. P25929. HEK293-CNG Y1 cells, membrane potential fluorescence; NPY at EC95, then isoproterenol. inhibition, % at 3.6 µM. hit rate 1% among 200,000. AID 1040;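 active = inhibition above the campaign mean inhibition of all tested compounds plus 3 SD, cut at about 20% in these data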
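Benchmarks – high control isoproterenol alone, low control NPY with isoproterenol · Material – HEK293 Y1/CNG channel cell line · Times – dye 3 h, compound 60 min room temperature, stimulation 45 min · Probe or stimulus – NPY (25 nM), isoproterenol (1 µM), Ro 20-1724 (25 µM) · Evaluation – % inhibition of NPY effect · Signal – fluorescence, membrane potential probe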
WT yeast gro inh: growth inhibition of WT yeast, mitochondrial fusion screen | inhibition, % at 10 µM | hit rate 2.1% among 190,000 | AID 1362 | mitochondrial fusion phenotypic screen, WT strain; in the data active = inhibition above about 58%; tested in S. cerevisiae
NPY2 pot ag: potentiates or activates human NPY-Y2 receptor. activation, % at 3.6 µM. cells expressing NPY-Y2, potentiator/agonist read-out. hit rate 0.45% among 220,000; in the data active = activation above about 27%;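 note: cells stimulated with NPY near EC25 plus isoproterenol at EC100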
RAM inhibit: yeast RAM network inhibition; S. cerevisiae dse1pr::URA3 reporter, 5-FOA growth OD615, 2 d; analog-sensitive cbk1-as2 kinase mutant strain; inhibition, % at 50 µM; hit rate 1.8% among 190,000; AID 868;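 active = inhibition above a set limit, 3 SD over mean compound inhibition, cut at about 8.4% in these data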;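 note: inhibition rescues growth on 5-FOA so higher OD means more RAM inhibition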
NPY-Y1 ant conf: human NPY-Y1 antagonism, confirmation. inhibition, % at 3.6 µM. hit rate 21% among 1,200. HEK293-CNG NPY-Y1, membrane potential fluorescence, cAMP; NPY challenge against isoproterenol-raised cAMP. shares compounds with NPY Y1 blocker; in the data active = inhibition above about 20%
NPY-Y2 antag ct: human NPY-Y2 antagonism in NPY-Y1 counter-screen | shares compounds with NPY Y1 blocker | HEK293 NPY-Y2 CNG membrane potential fluorescence; cells given NPY, then isoproterenol | inhibition, % at 3.6 µM | hit rate 28% among 1,200 | AID 1255
Large screens that a line does not name were inactive (follow-up assays come after a bar, where shown). Cut-off read from the data, not from the text of the source, unless noted: active = inhibition above about 17%; inactive = the rest.

O=C(NCc1ccc(Cl)cc1)c1cnccn1	none
CC(Sc1nc(-c2ccccc2)cc(C(F)(F)F)n1)C(=O)N1CCCC1 (configuration not stated)	none
CC(=O)N(Cc1ccco1)C1(C(=O)NC2CCCCC2)CCCCC1	none
c1ccc(-c2n[nH]c3c2CCC3)cc1	none
O=C(CSc1nnc(-c2ccccn2)n1Cc1ccco1)c1ccccc1	none
COn1c(SCC(N)=O)nc2ccccc2c1=O	none
CCSc1nnc(NC(=O)C(Cc2ccccc2)n2cccc2)s1 (configuration not stated)	none
O=[N+]([O-])c1cncc([N+](=O)[O-])c1Nc1ccccc1Cl	none (no result: NPY-Y2 antag)
Cc1cc(Cl)c(S(=O)(=O)N/N=C/c2ccc3c(c2)OCO3)c(Cl)c1	NPY Y1 blocker 20 | NPY-Y1 ant conf inactive | NPY-Y2 antag ct inactive
COc1ccc(OC)c(CNc2nc3ccccc3n2CCN2CCCCC2)c1	NPY Y1 blocker 32.7 | NPY-Y1 ant conf 21.5 | NPY-Y2 antag ct 18.0
Brc1ccc(C2=Nn3c(nnc3-c3n[nH]c4c3CCC4)SC2)cc1	NPY Y1 blocker 21.9 | NPY-Y1 ant conf inactive | NPY-Y2 antag ct 20.5
Cc1ccc(/C(N)=N/OC(=O)c2cc(-c3ccccc3)nc3ccccc23)cc1	none
COc1cccc(NC(=O)CSc2nc3ccccc3c(=O)n2CCCC(=O)N2CCCC2)c1	none
CCCNc1nc(N2CCCC2)nc(N2CCCC2)n1	NPY Y1 blocker 30 (no result: NPY-Y2 antag) | NPY-Y1 ant conf inactive | NPY-Y2 antag ct inactive
CCCNc1ncnc2onc(C)c12	none (no result: NPY-Y2 antag)
CC(C)COCC(CN(Cc1ccccc1)c1ccccc1)N1CCCC1 (configuration not stated)	NPY Y1 blocker 31 (no result: NPY-Y2 antag, RAM inhibit) | NPY-Y1 ant conf inactive | NPY-Y2 antag ct inactive
O=C(Nc1nc(-c2ccco2)cs1)c1ccccc1	none
O=C(NCCN1C(=O)S/C(=C\c2ccccc2F)C1=O)C1CCN(S(=O)(=O)c2cccs2)CC1	NPY Y1 blocker 20 | NPY-Y1 ant conf inactive | NPY-Y2 antag ct inactive
Cc1ccc(/C=N/NC(=O)c2ccccc2OCc2ccc(F)cc2)o1	NPY Y1 blocker 22.2 | NPY-Y1 ant conf inactive | NPY-Y2 antag ct inactive
Cc1c(C(c2cc3c(cc2Br)OCO3)c2c(C)n(C)n(-c3ccccc3)c2=O)c(=O)n(-c2ccccc2)n1C	NPY Y1 blocker 29.2 | NPY-Y1 ant conf inactive | NPY-Y2 antag ct inactive
CO/N=C/c1c(-c2ccc(Cl)cc2)nc2cc(C)ccn12	none (no result: NPY-Y2 antag)
CCOC(=O)c1cc(C#N)c(SC)nc1C	none (no result: NPY-Y2 antag, NPY Y1 blocker, WT yeast gro inh, RAM inhibit)
CCN(CC)CCN(Cc1cc2ccc(C)c(C)c2[nH]c1=O)C(=S)NCc1ccco1	NPY Y1 blocker 27.1 (no result: NPY-Y2 antag) | NPY-Y1 ant conf inactive | NPY-Y2 antag ct inactive
C#CCOC(=O)/C(=C/C=C/c1ccccc1)NC(=O)c1ccccc1	none
CCCn1c(SCc2ccc(Cl)cc2)nc2c1c(=O)[nH]c(=O)n2C	NPY Y1 blocker 24 | NPY-Y1 ant conf 22 | NPY-Y2 antag ct 40
CC(=O)c1sc(-c2ccccc2Cl)nc1C	none (no result: NPY-Y2 antag)
O=c1[nH]c(CSc2nnc(-c3ccccc3)n2C2CCCCC2)nc2ccccc12	NPY Y1 blocker 29.9 | NPY-Y1 ant conf inactive | NPY-Y2 antag ct inactive
CCOc1ccc(-c2cc(N3C(=O)Nc4ccccc4N3O)on2)cc1	none
Cc1c(C(=O)NC2CCCc3ccccc32)oc2ccc(S(=O)(=O)N3CCCC3)cc12 (configuration not stated)	none
CCOc1ccccc1NC(=O)c1ccc(S(=O)(=O)N2CCOCC2)cc1	none
Cn1c(/C(C#N)=C(\O)CN2CCN(Cc3ccccc3)CC2)nc2ccccc21	none (no result: RAM inhibit)
CCCCN1Cc2cc(C(=O)c3cc(F)ccc3O)cnc2NC1=O	NPY Y1 blocker 22 | NPY-Y1 ant conf inactive | NPY-Y2 antag ct inactive
CC(C)CC(COCc1cccc(Cl)c1)N1CCN(C(=O)c2ccc(C(F)(F)F)cc2)CCC1=O (configuration not stated)	NPY Y1 blocker 26.9 | NPY-Y1 ant conf inactive | NPY-Y2 antag ct inactive
CCC(C)(C(=O)NC1CCCCC1)N(Cc1ccco1)C(=O)Cc1cccs1 (configuration not stated)	NPY Y1 blocker 72 | NPY-Y1 ant conf 38 | NPY-Y2 antag ct inactive
Cc1ccc(-c2csc3nc4c5ccccc5c(NCCCN(C)C)nn4c(=O)c23)cc1	NPY Y1 blocker 24.2 (no result: NPY-Y2 antag) | NPY-Y1 ant conf 24.0 | NPY-Y2 antag ct 26.2
COc1ccc(/C=N/NC(=O)c2ccccc2OCc2ccccc2)c(OC)c1	NPY Y1 blocker 24.8 (no result: NPY-Y2 antag) | NPY-Y1 ant conf inactive | NPY-Y2 antag ct inactive
Cc1cc(=O)n2c(C(=O)Nc3ccc(C(=O)OC(C)C)cc3)c(C(=O)Nc3ccccc3)sc2n1	NPY Y1 blocker 25 (no result: NPY-Y2 antag) | NPY-Y1 ant conf 35 | NPY-Y2 antag ct 29
COc1ccc(C2C(Oc3ccccc3)C(=O)N2c2cc(C)ccc2C)cc1OC (configuration not stated)	NPY Y1 blocker 22 (no result: WT yeast gro inh) | NPY-Y1 ant conf inactive | NPY-Y2 antag ct inactive
CC(NC(=O)Cn1c(NCCO)nc2ccccc21)C1CC2CCC1C2 (configuration not stated)	NPY Y1 blocker 40.1 (no result: NPY-Y2 antag) | NPY-Y1 ant conf 25.1 | NPY-Y2 antag ct inactive
CCCCN(c1ccc(C(=O)OC)cc1)S(=O)(=O)c1ccccc1	NPY Y1 blocker 86 (no result: NPY-Y2 antag) | NPY-Y1 ant conf inactive | NPY-Y2 antag ct inactive
O=C(NCc1ccon1)c1ccc(OC2CCN(CCc3ccccc3)CC2)cc1	none (no result: NPY-Y2 antag)
Cc1ccc(OCC(=O)Nc2sc3c(c2C#N)CC(C)(C)NC3(C)C)cc1	NPY Y1 blocker 22.3 (no result: NPY-Y2 antag) | NPY-Y1 ant conf inactive | NPY-Y2 antag ct inactive
N#Cc1cc(-c2ccc(Cl)cc2)cnc1Sc1ccccc1	none
CCOC(=O)c1cc2sccc2n1CC(=O)C(C)(C)C	none (no result: NPY-Y2 antag)
Cc1ccc2cc3cc(C(=O)NCCCN4CCCCCC4)oc3nc2c1	none
CCN(CC)CCOC(=O)C1(C2CCCCC2)CCCCC1	none
C/C(=N\NS(=O)(=O)c1ccc(Cl)c([N+](=O)[O-])c1)c1cc2ccccc2o1	none
